# CHOP inhibitor – inhibitors of CHOP induction in ER stress response; CHO-K1 CHOP-promoter luciferase, tunicamycin-induced, 15-18 h; inhibition, % at 10 µM; actives 3.8% (n = 220,000); AID 2732;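 active means compounds that reduced the stress-induced luciferase reporter signal by more than about 70% of percent inhibition, limit read from the data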;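 further: 0% = tunicamycin plus vehicle and 100% = wells without tunicamycin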
# ANO1 block – blocks the mouse calcium-activated chloride channel TMEM16A; actives 1.2% (n = 310,000); Q8BHY3; HEK293 TMEM16A/YFP iodide influx fluorescence, ionomycin; normalized B-score (activity score, 25-100; higher = stronger inhibition) at 10 µM;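 active means ratio plate-corrected score three or more library SD toward inhibition, starting fluorescence score within five deviations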;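 further: score derived from kinetic fluorescence span divided by baseline fluorescence per well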
# Target sequence (Q8BHY3 whole entry, looked up): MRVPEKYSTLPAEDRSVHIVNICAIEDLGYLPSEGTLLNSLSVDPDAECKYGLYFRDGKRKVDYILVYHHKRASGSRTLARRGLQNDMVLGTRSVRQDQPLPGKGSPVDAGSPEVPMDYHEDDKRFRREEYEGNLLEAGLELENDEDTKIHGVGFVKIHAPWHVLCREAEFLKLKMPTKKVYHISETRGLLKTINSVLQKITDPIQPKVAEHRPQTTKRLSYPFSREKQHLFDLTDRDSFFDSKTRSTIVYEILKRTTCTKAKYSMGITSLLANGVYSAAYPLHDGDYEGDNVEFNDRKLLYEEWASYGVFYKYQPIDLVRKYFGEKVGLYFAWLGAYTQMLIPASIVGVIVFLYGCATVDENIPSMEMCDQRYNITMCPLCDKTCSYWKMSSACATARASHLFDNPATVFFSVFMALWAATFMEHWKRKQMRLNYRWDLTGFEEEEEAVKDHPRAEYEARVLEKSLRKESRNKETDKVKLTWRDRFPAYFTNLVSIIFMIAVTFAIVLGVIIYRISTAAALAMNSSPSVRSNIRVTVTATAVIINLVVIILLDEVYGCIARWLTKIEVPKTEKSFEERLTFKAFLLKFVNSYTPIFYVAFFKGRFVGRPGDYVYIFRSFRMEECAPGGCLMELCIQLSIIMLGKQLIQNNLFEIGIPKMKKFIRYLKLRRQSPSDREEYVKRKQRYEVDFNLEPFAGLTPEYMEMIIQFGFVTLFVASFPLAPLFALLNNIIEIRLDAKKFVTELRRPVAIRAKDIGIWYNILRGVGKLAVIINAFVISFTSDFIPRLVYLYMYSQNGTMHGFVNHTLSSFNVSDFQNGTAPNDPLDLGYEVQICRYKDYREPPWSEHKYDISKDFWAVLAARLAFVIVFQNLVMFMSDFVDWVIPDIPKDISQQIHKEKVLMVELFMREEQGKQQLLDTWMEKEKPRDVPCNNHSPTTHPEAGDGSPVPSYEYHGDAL
# Hep lipid drop – modulators of hepatic lipid droplet formation | AML12 mouse hepatocytes, oleate lipid droplets, BODIPY imaging | inhibition, % at 6.5 µM | actives 0.4% (n = 240,000);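 active means lipid droplet intensity inhibited by at least 50%, with more than 500 cells counted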
#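 Assay system: AML12 hepatocytes (mouse) / Also added: 100 µM oleic acid challenge / Times: overnight treatment with compound plus oleate / Detection: high-content imaging of BODIPY-stained droplets and DAPI nuclei / Evaluation: % inhibition of lipid droplet signal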
# UPR XBP1 act – adaptive UPR (XBP1) activation | CHO-XBP1 luciferase reporter, IRE1-XBP1 UPR activation, luminescence; percent of tunicamycin response, DMSO as zero | activation, % at 20 µM | actives 0.33% (n = 330,000) | AID 463104;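 active means versus positive control, 20 µM dose yields 30% or more activation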;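 further: 100% = tunicamycin at 10 µg/mL and 0% = DMSO only wells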
#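 Signal: luciferase luminescence; Assay system: CHO-XBP1 luciferase reporter cells; Amount: one thousand reporter cells per well; Dosing: 20 µM single concentration, DMSO 1%; Benchmarks: high control tunicamycin 10 µg/mL final, low control DMSO vehicle only; Schedule: 6 h compound exposure at 37 °C, 5% CO2; Evaluation: percent activation relative to tunicamycin reference.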
# CHOP UPR activ – apoptotic UPR (CHOP) activation | activation, % at 10 µM | actives 0.34% (n = 330,000) | CHO-CHOP luciferase reporter, luminescence; percent of tunicamycin response over DMSO baseline | AID 449763;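 active means at 10 µM dose, activation of 40% or more, normalized to positive control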;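 further: 100% = tunicamycin at 10 µg/mL and 0% = DMSO alone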
#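 assay system = CHO CHOP reporter cells | amount = 500 CHO-CHOP cells per well | buffer or medium = F12 with 10% FBS | incubation = 16-18 h cell attachment, then 6 h compound exposure, 37 °C | detection = luminescence read with Steady-Glo | read-out = percent activation relative to tunicamycin control | controls = tunicamycin high control, DMSO low control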
# TMEM16A act – activates or potentiates the mouse TMEM16A chloride channel. Q8BHY3. HEK293 TMEM16A/YFP-H148Q/I152L, iodide quench fluorescence; active compounds read low. B-score at 10 µM. actives 0.3% (n = 340,000). AID 623877;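 active means fluorescence-ratio B-score plate-corrected deviation score at least 3 library SD below zero, with starting fluorescence score within 5 deviations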;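 further: channel opened by trigger with iodide after compound preincubation; score built on the fluorescence ratio of max minus min over baseline; more negative score means more quench and so TMEM16A activation or potentiation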
# CHOP UPR conf – confirmation of apoptotic unfolded protein response (CHOP) activators; AID 463112; actives 64% (n = 1,000); activation, % at 10 µM; CHO-CHOP cells, CHOP-luciferase reporter luminescence; percent of tunicamycin response, DMSO as zero; shares compounds with CHOP UPR activ; in the data active means activation above about 33%;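 further: 0% = DMSO wells and 100% = tunicamycin 10 µg/mL wells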
# UPR XBP1 confirm – adaptive UPR (XBP1) activation, confirmed; activation, % at 20 µM; AID 485299; shares compounds with UPR XBP1 act; CHO-XBP1 IRE1-XBP1 luciferase reporter, luminescence; actives 63% (n = 1,000);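 active means reporter signal at least 30% of the positive control's activation in two or more of four replicate wells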;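 further: plate controls were DMSO negative control for no effect and tunicamycin 10 µg/mL positive control for full effect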
# * = called active by the depositor; i = inactive; / = not tested or not shown. Only some compounds are listed: those with a hit (about 4.2% of all), similar ones and a draw of the others.
SMILES,CHOP inhibitor,ANO1 block,Hep lipid drop,UPR XBP1 act,CHOP UPR activ,TMEM16A act,CHOP UPR conf,UPR XBP1 confirm
CCC(C(=O)NCCc1c[nH]c2cc(OC)ccc12)c1ccccc1 (stereo not given),/,i,9,-3,0,i,/,/
N#Cc1ccc(N/N=C/c2cn(-c3ccccc3)nc2-c2ccccc2)c([N+](=O)[O-])c1,83*,i,-2,43*,107*,i,108*,122*
O=C(Oc1oc(-c2ccco2)nc1C=Nc1ccc(Cl)cc1)c1ccco1,-11,i,/,9,77*,i,76*,/
O=c1c2ccccc2c(C=NC2CCN(Cc3ccccc3)CC2)c(O)n1Cc1ccc2c(c1)OCO2,6,i,-4,0,0,/,/,/
Oc1c(Cl)cc(CN2CCCCC2)c2cccnc12,/,i,3,27,84*,i,74*,/
CSc1cccc(NC(=O)C2CCCN(S(=O)(=O)c3ccc(F)cc3)C2)c1 (stereo not given),41,i,-2,1,-1,i,/,/
CCOC(=O)c1c(NC(=O)c2cc(-c3ccc(O)cc3)on2)sc(C(C)=O)c1C,35,i,2,84*,78*,i,24,43*
Cc1noc(C)c1S(=O)(=O)Nc1ccc(C#N)cc1,/,i,-19,-2,2,i,/,/
Cc1cc(OC(C)C(=O)NCCCN2CCOCC2)ccc1Cl (stereo not given),/,i,0,-3,-1,i,/,/
Cc1ccc(-n2nc(-c3ccco3)cc2C(=O)O)c(C)c1,4,/,16,/,/,i,/,/
CCCCn1ccnc1C(=O)c1cc(S(=O)(=O)N2CCOCC2)ccc1C,68,i,-14,-3,-3,i,/,/
O=c1cc(-c2ccccc2)oc2ccc(Cl)cc12,/,/,/,/,/,i,/,/
COc1ccc(/C=c2\s/c(=C(/C#N)C(=O)NCc3ccco3)n(-c3ccccc3)c2=O)cc1,28,i,-20,38*,43*,i,8,43*
COC(=O)c1ccc(-n2c(C)ccc2-c2ccccc2)cc1,59,i,-5,1,0,i,/,/
Cc1nn(-c2ccccc2)c(Cl)c1/C=C1\SC(=S)N(CCCCCC(=O)O)C1=O,9,i,6,-5,0,i,/,/
Oc1ccc(/C=N/Nc2ncnc3c2ncn3Cc2ccccc2)cc1O,-55,i,15,136*,223*,i,67*,76*
Cc1ccc(-n2cccc2/C=C2/C(=N)N3C(=NC2=O)SN=C3S(C)(=O)=O)cc1Cl,1,i,-4,/,/,i,/,/
O=C(NCCc1ccc(O)c(O)c1)C1COc2ccccc2O1 (stereo not given),/,i,-6,50*,64*,i,9,46*
O=C(O)c1ccc(N/N=C/c2ccc(-c3ccccc3)cc2)cc1,-12,/,27,/,/,i,/,/
COc1ccc(CN(C)C(C)C(=O)Nc2ccc(S(=O)(=O)N3CCCC3)cc2)c(OC)c1OC (stereo not given),36,i,16,5,-2,/,/,/
Cc1c(CN2CCCCC2)c(O)n(CCCO)c(=O)c1C#N,26,i,/,0,-2,i,/,/
CCc1ccc(S(=O)(=O)Nc2ccc(O)c3c(=O)cc(-c4ccccc4Cl)oc23)cc1,66,i,-36,-1,1,i,/,/
CCOc1ccc(-c2nonc2NC(=O)c2ccco2)cc1OCC,/,i,4,-1,2,i,/,/
Cc1ccc(OCC(=O)NCCNC(=O)c2cnccn2)cc1C,/,/,-4,-4,1,i,/,/
COc1ccc(CC(=O)Nc2ccc(-c3noc(-c4ccc(Cl)cc4)n3)cc2)cc1,-22,i,12,76*,79*,i,13,22
SMILES,CHOP inhibitor,ANO1 block,Hep lipid drop,UPR XBP1 act,CHOP UPR activ,TMEM16A act,CHOP UPR conf,UPR XBP1 confirm
Cc1c(C)c2ccc(OCC(=O)NCCCN3CCCC3=O)cc2oc1=O,/,i,-5,-3,3,i,/,/
CCOC(=O)c1c(S(=O)(=O)NCC(=O)N2CCN(c3ccc(F)cc3)CC2)c(C)n(C)c1C,/,i,-28,-1,0,i,/,/
Oc1ccc(CN2CCc3ccccc3C2)c2cccnc12,56,i,-2,12,104*,i,102*,/
O=C(O)c1ccc(N2C(=O)/C(=C/c3ccc(-c4ccc([N+](=O)[O-])cc4)o3)C=C2c2ccccc2)cc1,12,i,7,57*,44*,i,20,80*
Clc1ccc(-c2ccc(/C=N/Nc3nncc(-c4ccccc4)n3)o2)cc1,63,i,8,76*,42*,i,44*,145*
Oc1ccc(CN2CCN(c3ccccc3)CC2)c2cccnc12,35,i,-2,16,67*,i,50*,/
Cc1ccc2sc(-c3ccc(NC(=O)c4cc(-n5cnnc5)ccc4Cl)cc3)nc2c1,-2,i,4,69*,85*,i,19,20
COc1ccc(CNC(=O)CSc2nc(-c3ccccc3)cc(-c3cccs3)c2C#N)cc1,-37,i,-2,33*,45*,i,7,20
CCCCc1c(C)nc(Nc2ccc(OC)cc2)[nH]c1=O,29,i,2,-1,2,i,/,/
Cc1ccc(C)c(NC(=S)c2ccccn2)c1,-121,i,/,33*,125*,i,112*,13
O=C1S/C(=C\C=C\c2ccco2)C(=O)N1c1ccc(O)cc1,34,i,4,37*,168*,i,4,2
O=S(=O)(Cc1cccc(C(F)(F)F)c1)c1ncn[nH]1,-3,i,-14,0,-2,i,/,/
O=S(=O)(Nc1cccc2cccnc12)c1ccc(S(=O)(=O)N2CCCC2)cc1,-33,i,-19,-7,134*,i,99*,/
CCOC(=O)c1nn(-c2ccc(OCC)cc2)c2nc(-c3ccco3)c(C#N)c(=O)n12,42,i,4,75*,53*,i,28,52*
COc1ccc(OC)c(NC(=O)c2ccc3c(=O)n(CCc4ccccc4)c(=S)[nH]c3c2)c1,100*,i,5,36*,46*,i,7,16

# Compound activity: PubChem BioAssay, several laboratories
